Results pooled from the literature.

| Compound | target or system | test | test system | setting | quantity | result |
| --- | --- | --- | --- | --- | --- | --- |
| Oc1c(-n2ccnn2)cnn1-c1cc(N2CCOCC2)ncn1 |  |  | female monkey, plasma | intravenous, 1 mg/kg | clearance | 11.7 mL/min/kg |
| N=C(N)c1ccc(OCCCCCOc2ccc(C(=N)N)cc2)cc1 | L6 | cell growth or viability, resazurin |  | 70 h | IC50 | 7.6 µM |
| CCCC(=O)Nc1cccc(NC(=O)c2ccccc2Br)c1 |  | chemical stability | mouse, plasma | 5 µM, 5 h, pH 7.4 | compound remaining | 2% |
| Nc1ccn([C@@H]2CS[C@H](CO)O2)c(=O)n1 | HepG2.2.15 | cell growth or viability, MTT |  | 6 days | CC50 | > 1000 µM |
| CC(=O)c1ccc2c(c1)N(CCCN(C)C)c1ccccc1S2 | CEM-SS | cell growth or viability, XTT |  | 6 days | CC50 | 18 µM |
| C=C(C)[C@H](CC=C(C)C)Cc1c(O)cc(O)c2c1O[C@H](c1ccccc1O)CC2=O | COLO 205 | cell growth or viability, MTT |  | 48 h | IC50 | 28.1 µM |
| Nc1nc(-c2cc(F)cc(NC(=O)Nc3cc(F)cc(-c4c[nH]c(N)n4)c3)c2)c[nH]1 |  | metabolic stability | human, liver microsomes | 5 µM, 1 h, pH 7.4 | compound remaining | > 80% |
| O=[N+]([O-])c1ccc(-c2nc3cccc(O)c3[nH]2)o1 | CEM-SS | cell growth or viability, resazurin |  | 72 h | CC50 | 90 µM |
| CCC(=O)C[C@H](O)C[C@@H](C)C[C@H](NC(=O)[C@@H]1C[C@H](C)CN1C(=O)/C=C/[C@@H](C)CC)C(=O)N[C@H](C(=O)NC(C)(C)C(=O)N[C@@H](CC(C)C)C(=O)N[C@@H](CC(C)C)C(=O)NC(C)(C)C(=O)NC(C)(C)C(=O)NCCC(=O)N[C@@H](C)CN(C)C)[C@H](O)C(C)C | L6 | cell growth or viability, resazurin |  | 68 h | IC50 | 0.259 µM |
| COc1cccc2c1C(=O)c1c(O)c3c(c(O)c1C2=O)C[C@@](O)(C(=O)CO)C[C@@H]3O[C@H]1C[C@H](N)[C@H](O)[C@H](C)O1 | COLO 205 | cell growth or viability, MTT |  | 48 h | IC50 | 0.5 µM |
| Nc1nc(-c2ccc(NC(=O)Nc3ccc(-c4c[nH]c(N)n4)c(F)c3)cc2F)c[nH]1 |  | metabolic stability | human, liver microsomes | 5 µM, 1 h, pH 7.4 | compound remaining | > 80% |
| O=C(CCCO)N1N=C(c2c(-c3ccc(Cl)cc3)c3ccccc3[nH]c2=O)CC1c1ccc(Cl)cc1 (stereo not drawn) |  | metabolic stability | human, liver microsomes | 1 µM, 10 min, pH 7.4 | compound remaining | 52% |
